Tests used:
B16-F10 [1] = assay: Inhibition of melanin production in mouse B16F10 cells at 100 uM after 2 days; type: functional; details: B16-F10, 48 h
Outline: (§1)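 Extracellular melanin release: B16 murine melanoma cells seeded at 1×10^5 per well overnight, then alpha-MSH added with or without compound in phenol red-free DMEM for 2 d. Melanin in the medium quantified by absorbance at 405 nm. Cells were maintained in DMEM with 10% heat-inactivated FBS and 1% penicillin-streptomycin at 37 °C, 5% CO2.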

[2] = Cytotoxicity against mouse B16F10 cells assessed as cell viability after 24 hrs by MTT assay; type: cell-based, B16-F10; design: concentration or dose not given beside the values
Outline: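 B16 murine melanoma cells (DMEM, 10% heat-inactivated FBS, 1% penicillin-streptomycin, 5% CO2, 37 °C) exposed to compounds or no compound for 24 h. MTT (5 mg/ml in PBS) added, 3 h at 37 °C, formazan dissolved in DMSO, absorbance read at 570 nm.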

B16-F10 [3] = assay: Inhibition of melanin production in mouse B16F10 cells at 500 uM after 2 days; type: functional; details: B16-F10, 48 h; outline: as §1

Row | Structure (SMILES) | inhibition at 100 µM (B16-F10 [1]) [%] | cytotoxicity (% decrease in viability) at 24 h [2] [%] | inhibition at 500 µM (B16-F10 [3]) [%]
1 | CC(=O)Oc1cc(/C=C/C(=O)O[C@H]2Cc3cc4ccc(=O)oc4cc3OC2(C)C)cc(OC(C)=O)c1OC(C)=O | 35.4 | 54.8 | –
2 | COc1ccccc1CCC(=O)O[C@H]1Cc2cc3ccc(=O)oc3cc2OC1(C)C | 68.9 | 6.1 | –
3 | CC1(C)Oc2cc3oc(=O)ccc3cc2C[C@@H]1OC/C=C/c1ccccc1 [PROGERININ] | 33.8 | -12.5 | –
4 | COc1cc(/C=C/C(=O)O[C@H]2Cc3cc4ccc(=O)oc4cc3OC2(C)C)cc(OC)c1OC | 18.8 | 4.1 | –
5 | CC(=O)Oc1cccc(/C=C/C(=O)O[C@H]2Cc3cc4ccc(=O)oc4cc3OC2(C)C)c1 | 80.7 | 31.4 | –
6 | C/C=C(/C)C(=O)O[C@H]1Cc2cc3ccc(=O)oc3cc2OC1(C)C [DECURSINOL ANGELATE] | 74.5 | -2.4 | –
7 | CCCCC(=O)O[C@H]1Cc2cc3ccc(=O)oc3cc2OC1(C)C | 76.5 | 10.4 | –
8 | CC1(C)Oc2cc3oc(=O)ccc3cc2C[C@@H]1OC(=O)/C=C/c1ccc(O)cc1 | 66.4 | 65.8 | –
9 | CC1(C)Oc2cc3oc(=O)ccc3cc2C[C@@H]1OC(=O)/C=C/c1cc(O)c(O)c(O)c1 | 59.2 | 42.9 | –
10 | CC1(C)Oc2cc3oc(=O)ccc3cc2C[C@@H]1OC(=O)/C=C/c1ccco1 | 33 | -1.4 | –
11 | C=C(C)C(=O)O[C@H]1Cc2cc3ccc(=O)oc3cc2OC1(C)C | 58.1 | 58.4 | –
12 | COc1ccccc1/C=C/C(=O)O[C@H]1Cc2cc3ccc(=O)oc3cc2OC1(C)C | 63.7 | -5.1 | –
13 | CC1(C)Oc2cc3oc(=O)ccc3cc2C[C@@H]1OC(=O)/C=C/c1cccnc1 | 53.5 | 5 | –
14 | C/C=C(\C)C(=O)O[C@H]1Cc2cc3ccc(=O)oc3cc2OC1(C)C [DECURSINOL TIGLATE] | 71.5 | 16.4 | –
15 | CC(C)=CC(=O)O[C@H]1Cc2cc3ccc(=O)oc3cc2OC1(C)C [DECURSIN] | 71 | -9.7 | –
16 | CC(=O)Oc1ccc(/C=C/C(=O)O[C@H]2Cc3cc4ccc(=O)oc4cc3OC2(C)C)cc1OC(C)=O | 30.7 | 49.4 | –
17 | CC/C=C/C(=O)O[C@H]1Cc2cc3ccc(=O)oc3cc2OC1(C)C | 79.4 | 39.5 | –

Row | Structure (SMILES) | inhibition at 100 µM (B16-F10 [1]) [%] | cytotoxicity (% decrease in viability) at 24 h [2] [%] | inhibition at 500 µM (B16-F10 [3]) [%]
18 | C=CCC(=O)O[C@H]1Cc2cc3ccc(=O)oc3cc2OC1(C)C | -8.1 | 0.6 | –
19 | COc1ccc(/C=C/C(=O)O[C@H]2Cc3cc4ccc(=O)oc4cc3OC2(C)C)cc1 | 40.3 | -3.5 | –
20 | OC[C@H]1O[C@@H](Oc2ccc(O)cc2)[C@H](O)[C@@H](O)[C@@H]1O [ARBUTIN] | – | -6.2 | 41
21 | CC1(C)Oc2cc3oc(=O)ccc3cc2C[C@@H]1OC(=O)/C=C/c1cccc(O)c1 | 73.8 | 47.9 | –
22 | C=CCCC(=O)O[C@H]1Cc2cc3ccc(=O)oc3cc2OC1(C)C | 36.4 | -0.4 | –
23 | CC1(C)Oc2cc3oc(=O)ccc3cc2C[C@@H]1OC(=O)/C=C/c1cccs1 | 71.6 | -15.4 | –
24 | COc1ccc(/C=C/C(=O)O[C@H]2Cc3cc4ccc(=O)oc4cc3OC2(C)C)cc1OC | 42.4 | -1.4 | –
25 | CC1(C)Oc2cc3oc(=O)ccc3cc2C[C@@H]1OC(=O)CCc1ccccc1 | 62.8 | -0.6 | –
26 | COc1cccc(/C=C/C(=O)O[C@H]2Cc3cc4ccc(=O)oc4cc3OC2(C)C)c1 | 37.9 | 14.5 | –
27 | CC(=O)O[C@H]1Cc2cc3ccc(=O)oc3cc2OC1(C)C | -5.7 | 3.7 | –
28 | CC1(C)Oc2cc3oc(=O)ccc3cc2C[C@@H]1O [DECURSINOL] | 12.2 | 1.4 | –
29 | CC(=O)Oc1ccccc1/C=C/C(=O)O[C@H]1Cc2cc3ccc(=O)oc3cc2OC1(C)C | 65.9 | 63.1 | –
30 | CC(=O)Oc1ccc(/C=C/C(=O)O[C@H]2Cc3cc4ccc(=O)oc4cc3OC2(C)C)cc1 | 76.1 | 58 | –
31 | CCCCCCCCCC(=O)O[C@H]1Cc2cc3ccc(=O)oc3cc2OC1(C)C | 79.3 | 28.2 | –
32 | CC1(C)Oc2cc3oc(=O)ccc3cc2C[C@@H]1OC(=O)/C=C/c1ccccc1O | 76.8 | 74.2 | –
33 | CC1(C)Oc2cc3oc(=O)ccc3cc2C[C@@H]1OC(=O)/C=C/c1ccc(O)c(O)c1 | 43.5 | 67.6 | –
34 | CC1(C)Oc2cc3oc(=O)ccc3cc2C[C@@H]1OC(=O)/C=C/c1ccccc1 [DIHYDROPYRANOCOUMARIN D2] | 72.1 | 0.8 | –

— ChEMBL document CHEMBL1629471, “Synthesis of (S)-(+)-decursin and its analogues as potent inhibitors of melanin formation in B16 murine melanoma cells” (Eur J Med Chem, 2010)
